# Results from ChEMBL document CHEMBL1157190, “Design, synthesis, and anticonvulsant activity of N-phenylamino derivatives of 3,3-dialkyl-pyrrolidine-2,5-diones and hexahydro-isoindole-1,3-diones” (Bioorg Med Chem, 2008).
# The source made the active and inactive calls. The calls are words filed in the database; no cut-off is given here.
# Experiments:
# Mus musculus [1] = experiment: Neurotoxicity in ip dosed CF1 albino mouse at 300 mg/kg after 4 hrs by rotarod test; assay type: toxicity, organism-based; parameters: dose 300 mg/kg, route intraperitoneal; conditions: in vivo
# How it was run: (§1)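 CF-1 mice given 30, 100 or 300 mg/kg ip in 0.5% methylcellulose/water, examined at 0.5 and 4 h. Rotorod test: neurotoxicity is the inability to keep equilibrium on the rod for a given time. Value is the minimum dose giving motor impairment; a dash means none at 300 mg/kg.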
# Mus musculus [2] = experiment: Neurotoxicity in ip dosed CF1 albino mouse at 300 mg/kg after 0.5 hr by rotarod test; assay type: toxicity, organism-based; parameters: dose 300 mg/kg, route intraperitoneal; conditions: in vivo; how it was run: as §1
# Rattus norvegicus [3] = experiment: Anticonvulsant activity in Sprague-Dawley rat assessed as protection against seizure rat at 50 mg/kg, po after 0.25 hr by subcutaneous pentylenetetrazole test; assay type: functional
# How it was run: (§2)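 Male Sprague–Dawley rats dosed orally at 50 mg/kg as a 0.5% methylcellulose/water suspension, four animals per time point. Convulsant given subcutaneously at 0.25, 0.5, 1, 2 and 4 h after dosing; rotorod motor impairment assessed in parallel. Read-out: number of rats of four protected.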
# Mus musculus [4] = experiment: Anticonvulsant activity in ip dosed CF1 albino mouse assessed as inhibition of maximal electroshock-induced electrical stimulus at 300 mg/kg after 4 hrs; assay type: functional, organism-based; parameters: dose 300 mg/kg
# How it was run: (§3)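 Male CF-1 mice injected intraperitoneally at 30, 100 and 300 mg/kg, suspended in 0.5% methylcellulose/water. MES or subcutaneous pentylenetetrazole challenge at 0.5 and 4 h; selected compounds also at 1 or 2 h.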
# Mus musculus [5] = experiment: Anticonvulsant activity in ip dosed CF1 albino mouse assessed as inhibition of subcutaneous pentylenetetrazole-induced electrical stimulus after 4 hrs; assay type: functional; how it was run: as §3
# Rattus norvegicus [6] = experiment: Anticonvulsant activity in Sprague-Dawley rat assessed as protection against seizure at 50 mg/kg, po after 4 hrs by subcutaneous pentylenetetrazole test; assay type: functional; how it was run: as §2
# Mus musculus [7] = experiment: Anticonvulsant activity in ip dosed CF1 albino mouse assessed as inhibition of maximal electroshock-induced electrical stimulus at 300 mg/kg after 0.5 hr; assay type: functional, organism-based; parameters: dose 300 mg/kg; how it was run: as §3
# Mus musculus [8] = experiment: Anticonvulsant activity in ip dosed CF1 albino mouse assessed as inhibition of subcutaneous pentylenetetrazole-induced electrical stimulus after 0.5 hr; assay type: functional; how it was run: as §3
# Mus musculus [9] = experiment: Anticonvulsant activity in ip dosed CF1 albino mouse assessed as inhibition of maximal electroshock-induced electrical stimulus after 0.5 hr; assay type: functional; how it was run: as §3
# [10] = Lipophilicity, log kw of compound by RP-HPLC; assay type: physicochemical
# How it was run: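 RP-HPLC on a C18 end-capped column at room temperature, with UV detection at 214 nm and uracil as the unretained marker. Capacity factor k = (tr − t0)/t0, from the mean of three measurement sets. log k extrapolated to 100% water (log k = log kw − Sφ) to give log kw.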
# Mus musculus [11] = experiment: Anticonvulsant activity in ip dosed CF1 albino mouse assessed as inhibition of subcutaneous pentylenetetrazole-induced electrical stimulus at 300 mg/kg after 4 hrs; assay type: functional, organism-based; parameters: dose 300 mg/kg; how it was run: as §3
# Mus musculus [12] = experiment: Neurotoxicity in ip dosed CF1 albino mouse after 0.5 hr by rotarod test; assay type: toxicity, organism-based; conditions: in vivo; how it was run: as §1
# Rattus norvegicus [13] = experiment: Antiepileptic activity in pilocarpine-induced status prevention in Sprague-Dawley rat assessed as weight change in post first stage 3 seizure at 65 mg/kg after 24 hrs; assay type: functional
# How it was run: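 Pilocarpine-induced status prevention in rats. Compound given ip at time zero (65 or 450 mg/kg), followed by a challenge dose of pilocarpine. Seizure severity scored on the Racine scale. Average weight change (g, ±SEM) recorded for protected and non-protected rats.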
# Mus musculus [14] = experiment: Anticonvulsant activity in ip dosed CF1 albino mouse assessed as inhibition of subcutaneous pentylenetetrazole-induced electrical stimulus at 300 mg/kg after 0.5 hr; assay type: functional, organism-based; parameters: dose 300 mg/kg; how it was run: as §3
# Mus musculus [15] = experiment: Neurotoxicity in ip dosed CF1 albino mouse after 4 hrs by rotarod test; assay type: toxicity, organism-based; conditions: in vivo; how it was run: as §1
# [16] = Neurotoxicity in po dosed Sprague-Dawley rat after 2 hrs by rotarod test; assay type: toxicity, organism-based; conditions: in vivo
# Rattus norvegicus [17] = experiment: Anticonvulsant activity in Sprague-Dawley rat assessed as protection against seizure at 30 mg/kg, po after 0.5 hr by maximal electroshock test; assay type: functional
# How it was run: (§4)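 Male Sprague–Dawley rats; compound suspended in 0.5% methylcellulose/water and given orally at a fixed 30 mg/kg, four rats per time point. MES test run at 0.25, 0.5, 1, 2 and 4 h after dosing, with motor impairment checked in parallel. Read-out: number of rats of four protected.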
# Rattus norvegicus [18] = experiment: Anticonvulsant activity in Sprague-Dawley rat assessed as protection against seizure at 30 mg/kg, po after 4 hrs by maximal electroshock test; assay type: functional; how it was run: as §4
# Rattus norvegicus [19] = experiment: Anticonvulsant activity in Sprague-Dawley rat assessed as protection against seizure at 30 mg/kg, po after 1 hr by maximal electroshock test; assay type: functional; how it was run: as §4
# Rattus norvegicus [20] = experiment: Anticonvulsant activity in Sprague-Dawley rat assessed as protection against seizure at 50 mg/kg, po after 0.5 hr by subcutaneous pentylenetetrazole test; assay type: functional; how it was run: as §2
# Rattus norvegicus [21] = experiment: Anticonvulsant activity in Sprague-Dawley rat assessed as protection against seizure at 50 mg/kg, po after 1 hr by subcutaneous pentylenetetrazole test; assay type: functional, organism-based; parameters: dose 50 mg/kg; how it was run: as §2
# Rattus norvegicus [22] = experiment: Neurotoxicity in po dosed Sprague-Dawley rat at 50 mg/kg by rotarod test; assay type: toxicity, organism-based; parameters: dose 50 mg/kg, route oral; conditions: in vivo; how it was run: as §2
# Rattus norvegicus [23] = experiment: Anticonvulsant activity in Sprague-Dawley rat assessed as protection against seizure at 50 mg/kg, po after 2 hrs by subcutaneous pentylenetetrazole test; assay type: functional, organism-based; parameters: dose 50 mg/kg; how it was run: as §2
# Mus musculus [24] = experiment: Anticonvulsant activity in ip dosed CF1 albino mouse assessed as inhibition of maximal electroshock-induced electrical stimulus after 2 hrs; assay type: functional; how it was run: as §3
# Mus musculus [25] = experiment: Anticonvulsant activity in ip dosed CF1 albino mouse assessed as inhibition of maximal electroshock-induced electrical stimulus after 4 hrs; assay type: functional; how it was run: as §3
Structure (SMILES),Activity (Mus musculus [1]),Activity (Mus musculus [2]),Activity (Rattus norvegicus [3]),Activity (Mus musculus [4]),Activity (Mus musculus [5]) [mg/kg],Activity (Rattus norvegicus [6]),Activity (Mus musculus [7]),Activity (Mus musculus [8]) [mg/kg],Activity (Mus musculus [9]) [mg/kg],log K [10],Activity (Mus musculus [11]),Activity (Mus musculus [12]) [mg/kg],Activity (Mus musculus [15]) [mg/kg],Activity (Rattus norvegicus [20]) [%],Activity (Rattus norvegicus [21]),Activity (Rattus norvegicus [22]),Activity (Rattus norvegicus [23]),also measured
CCC1(C)CC(=O)NC1=O (stereo not drawn) [ETHOSUXIMIDE],Not Active,Not Active,inactive,inactive,300,inactive,inactive,100,–,–,–,–,–,–,–,–,–,–
CC1(C)CC(=O)N(Nc2cccc(Cl)c2)C1=O,Not Active,–,–,inactive,–,–,–,–,100,2.071,inactive,300,–,–,–,–,–,Activity (Rattus norvegicus [13]): 15 g; Activity (Mus musculus [14]): inactive
O=C1NC(=O)C(c2ccccc2)(c2ccccc2)N1 [PHENYTOIN],–,–,–,–,–,–,–,30,30,–,–,100,100,–,–,–,–,TD50 at 2 h [16]: > 500 mg/kg; Activity (Rattus norvegicus [17]): Active; Activity (Rattus norvegicus [18]): inactive; Activity (Rattus norvegicus [19]): inactive
CCCCC1(C)CC(=O)N(Nc2ccc(Br)cc2)C1=O (stereo not drawn),Not Active,–,inactive,inactive,–,inactive,inactive,300,–,2.539,inactive,300,–,25,inactive,Non-toxic,inactive,–
CCC1(CC)CC(=O)N(Nc2ccc(Cl)cc2)C1=O,–,–,–,–,300,–,inactive,100,–,2.314,–,300,300,–,–,–,–,Activity (Mus musculus [24]): 100 mg/kg; Activity (Mus musculus [25]): 300 mg/kg
CCCC1(C)CC(=O)N(Nc2ccc(Cl)cc2Cl)C1=O (stereo not drawn),Not Active,Not Active,25%,inactive,–,25%,inactive,100,–,2.647,inactive,–,–,50,Active,Non-toxic,inactive,–
